Experiments:
Type in all cases: functional, cell-based
L1210 = experiment: In vitro cytotoxic activity required to inhibit murine lymphocytotic leukemia L1210 cell line; conditions: Mus musculus
Method in brief: (§1)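 Alamar Blue viability assay. (1-5) × 10³ cells were seeded in RPMI 1640 with 10% bovine calf serum and preincubated 24 h. Increasing drug concentrations from DMSO stocks were added (final DMSO 0.5%) and cells incubated 72 h at 37 °C. Fluorescence read at ex 485/em 590 nm. IC50 is the dose inhibiting growth by 50%, mean of at least three independent determinations.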

HT-29 = experiment: In vitro cytotoxic activity required to inhibit human colon adenocarcinoma HT-29 cell line; method in brief: as §1
T-24 = experiment: In vitro cytotoxic activity required to inhibit human bladder carcinoma T24 cell line; method in brief: as §1
B16 = experiment: In vitro cytotoxic activity required to inhibit murine melanoma B16 cell line; conditions: Mus musculus; method in brief: as §1
K562 = experiment: In vitro cytotoxic activity required to inhibit human chronic myelogenous leukemia K-562 cell line; method in brief: as §1
MCF7 = experiment: In vitro cytotoxic activity required to inhibit human estrogen-sensitive breast adenocarcinoma MCF-7 cell line; method in brief: as §1
CHO-VV 3-2 = experiment: Cytotoxic activity on colchicine-resistant CHO-VV 3-2 cell line expressing mutated tubulin; conditions: Cricetulus griseus; method in brief: as §1
CHO-TAX 5-6 = experiment: Cytotoxic activity on paclitaxel-resistant CHO-TAX 5-6 cell line expressing mutated tubulin; conditions: Cricetulus griseus; method in brief: as §1
CHO = experiment: Cytotoxic activity on wild type CHO10001 cell line expressing mutated tubulin; conditions: Cricetulus griseus; method in brief: as §1

Structure (SMILES) | IC50 (L1210) | IC50 (HT-29) | IC50 (T-24) | IC50 (B16) | IC50 (K562) | IC50 (MCF7) | IC50 (CHO-VV 3-2) | IC50 (CHO-TAX 5-6) | IC50 (CHO)
CCC(C)c1ccc(NC(=O)N[C@H](C)CCl)cc1 (some centres undefined) | 1.7 µM | 1.9 µM | 3.4 µM | 4.2 µM | 2 µM | 4.8 µM | – | – | –
CCC(C)c1ccc(NC(=O)N[C@H](CC)CCl)cc1 (some centres undefined) | 11 µM | 20 µM | 28 µM | 20 µM | 19 µM | 38 µM | – | – | –
CC(C)(C)c1ccc(NC(=O)NCCCl)cc1 | 3.3 µM | 4 µM | 6.3 µM | 8 µM | 3.6 µM | 11 µM | 13 µM | 3.1 µM | 7.6 µM
C[C@@H](CCl)NC(=O)Nc1ccc2c(c1)CCC2 | 41 µM | > 100 µM | 92 µM | > 100 µM | 91 µM | > 100 µM | – | – | –
CC[C@@H](CCl)NC(=O)Nc1ccc(I)cc1 | 90 µM | 79 µM | 67 µM | 89 µM | 63 µM | 80 µM | – | – | –
CCC(C)c1ccc(NC(=O)N[C@@H](CC)CCl)cc1 (some centres undefined) | 12 µM | 28 µM | 38 µM | 27 µM | 27 µM | 51 µM | – | – | –
CC(C)c1ccc(NC(=O)N[C@@H](C)CCl)cc1 | 28 µM | 65 µM | 54 µM | 46 µM | 33 µM | > 100 µM | – | – | –
CC[C@H](CCl)NC(=O)Nc1ccc(C(C)(C)C)cc1 | 17 µM | 25 µM | 28 µM | 27 µM | 28 µM | 52 µM | – | – | –
CCC(C)c1ccc(NC(=O)N[C@@H](C)CCl)cc1 (some centres undefined) | 18 µM | 39 µM | 35 µM | 33 µM | 34 µM | 63 µM | – | – | –
O=C(NCCCl)Nc1ccc2ccccc2c1 | 2.9 µM | 2.6 µM | – | 6.3 µM | 2.5 µM | 7.3 µM | – | – | –
C[C@@H](CCl)NC(=O)Nc1ccc2c(c1)Cc1ccccc1-2 | 17 µM | 28 µM | 27 µM | 30 µM | 19 µM | 29 µM | – | – | –
C[C@H](CCl)NC(=O)Nc1ccc(C(C)(C)C)cc1 | 3.4 µM | 3.9 µM | 7 µM | 8.5 µM | 3.8 µM | 10 µM | 15 µM | 3.6 µM | 8.1 µM
C[C@@H](CCl)NC(=O)Nc1ccc(C(C)(C)C)cc1 | 12 µM | 48 µM | 41 µM | 35 µM | 47 µM | 84 µM | 53 µM | 53 µM | 56 µM
CC(C)c1ccc(NC(=O)N[C@H](C)CCl)cc1 | 0.9 µM | 1 µM | 1.9 µM | 2.3 µM | 0.9 µM | 2.9 µM | – | – | –
C[C@@H](CCl)NC(=O)Nc1ccc2ccccc2c1 | 20 µM | 86 µM | 71 µM | > 100 µM | 63 µM | > 100 µM | – | – | –
C[C@H](CCl)NC(=O)Nc1ccc2ccccc2c1 | 1.7 µM | 2.3 µM | 4 µM | 4.5 µM | 2.3 µM | 6 µM | – | – | –
C[C@@H](CCl)NC(=O)Nc1ccc(I)cc1 | 47 µM | 76 µM | 59 µM | 93 µM | 43 µM | 93 µM | 51 µM | 54 µM | 58 µM
CC[C@@H](CCl)NC(=O)Nc1ccc(C(C)(C)C)cc1 | 17 µM | 24 µM | 29 µM | 27 µM | 26 µM | 60 µM | – | – | –
CC(C)c1ccc(NC(=O)NCCCl)cc1 | 2 µM | 2.3 µM | 3.6 µM | 4.7 µM | 1.9 µM | 4.7 µM | – | – | –
CC[C@H](CCl)NC(=O)Nc1ccc(I)cc1 | 87 µM | 34 µM | 46 µM | 49 µM | 31 µM | 52 µM | – | – | –
O=C(NCCCl)Nc1ccc(I)cc1 | 3.6 µM | 6 µM | 12 µM | 16 µM | 6.2 µM | 23 µM | 23 µM | 6.1 µM | 15 µM
CCC(C)c1ccc(NC(=O)NCCCl)cc1 (centres undefined) | 2 µM | 1.8 µM | 3.7 µM | 5 µM | 2 µM | 5.2 µM | – | – | –
CC[C@H](CCl)NC(=O)Nc1ccc(C(C)C)cc1 | 14 µM | 28 µM | 32 µM | 33 µM | 19 µM | 55 µM | – | – | –
C[C@H](CCl)NC(=O)Nc1ccc2c(c1)Cc1ccccc1-2 | 4.2 µM | 6.6 µM | 7.4 µM | 9.3 µM | 5.1 µM | 10 µM | – | – | –
C[C@H](CCl)NC(=O)Nc1ccc(I)cc1 | 0.8 µM | 1.3 µM | 1.8 µM | 2.1 µM | 1 µM | 3.2 µM | 4.7 µM | 0.7 µM | 2.3 µM
CC[C@@H](CCl)NC(=O)Nc1ccc(C(C)C)cc1 | 24 µM | 51 µM | 57 µM | 46 µM | 28 µM | 72 µM | – | – | –
C[C@H](CCl)NC(=O)Nc1ccc2c(c1)CCC2 | 4.2 µM | 6.4 µM | 7.4 µM | 11 µM | 5 µM | 11 µM | – | – | –

Source: ChEMBL document CHEMBL1145895, “A new generation of N-aryl-N'-(1-alkyl-2-chloroethyl)ureas as microtubule disrupters: synthesis, antiproliferative activity, and beta-tubulin alkylation kinetics” (J Med Chem, 2003)
